Laboratory results reported in ChEMBL document CHEMBL1145092, “Soft antimicrobial agents: synthesis and activity of labile environmentally friendly long chain quaternary ammonium compounds” (J Med Chem, 2003).

Assays:
Escherichia coli = assay: Minimum concentration required to inhibit Escherichia coli ATCC 25922; assay type: functional
Summary of the method: (§1)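 Broth doubling-dilution MIC in Mueller Hinton broth against ATCC quality-control strains, incubated 24 h at 37 °C in ambient air. Poorly water-soluble compounds were dissolved in minimal DMSO. Values are in µg/mL.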

Enterococcus faecalis = assay: Minimum concentration required to inhibit Enterococcus faecalis ATCC 29212; assay type: functional; summary of the method: as §1
Pseudomonas aeruginosa = assay: Minimum concentration required to inhibit Pseudomonas aeruginosa ATCC 27853; assay type: functional; summary of the method: as §1
Staphylococcus aureus [1] = assay: Minimum concentration required to inhibit Staphylococcus aureus ATCC 25923; assay type: functional; summary of the method: as §1
[2] = Half life (t1/2) was determined; assay type: ADME
Summary of the method: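 Hydrolytic stability: compound from a 0.1 mg/mL ethanol stock was spiked into 10 mM phosphate buffer, pH 6, and held at 60 °C (±0.2 °C). Periodic HPLC or LC-MS/MS analysis was run, and k_obs came from linear regression of peak integration (n = 3). Selected compounds were also tested in diluted (1:4) agar at 37 °C.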

Staphylococcus aureus [3] = assay: Tested for antibacterial activity against Staphylococcus aureus; assay type: functional
Human alphaherpesvirus 1 [4] = assay: Tested for antiviral activity against HSV-1 at a concentration of 100 ug/mL after 2 hr of treatment at 37 degrees C; assay type: functional, herpes simplex virus
Summary of the method: (§2)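 HSV-1 strain MacIntyre stock (10^6.5–10^7.5 TCID50/100 µL) was mixed 1:1 with twofold compound dilutions made in RPMI-1640 with 2% FBS from a 1 mg/mL HBSS stock; concentrations are final. Mixtures were held 2 h at 37 °C, then diluted 10-fold to stop. Residual titer was measured on Vero monolayers by 10-fold dilutions in quadruplicate wells, scoring CPE daily for 5 days at 37 °C and 5% CO2. Titers were calculated by Reed–Muench as log10 TCID50/0.1 mL, mean of three, against a virus-plus-medium control.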

Human alphaherpesvirus 1 [5] = assay: Tested for antiviral activity against HSV-1 at a concentration of 12.5 ug/mL after 2 hr of treatment at 37 degrees C; assay type: functional, herpes simplex virus; summary of the method: as §2
Human alphaherpesvirus 1 [6] = assay: Tested for antiviral activity against HSV-1 at a concentration of 25 ug/mL after 2 hr of treatment at 37 degrees C; assay type: functional, herpes simplex virus; summary of the method: as §2
Human alphaherpesvirus 1 [7] = assay: Tested for antiviral activity against HSV-1 at a concentration of 50 ug/mL after 2 hr of treatment at 37 degrees C; assay type: functional, herpes simplex virus; summary of the method: as §2

MIC (Escherichia coli)	MIC (Enterococcus faecalis)	MIC (Pseudomonas aeruginosa)	MIC (Staphylococcus aureus [1])	Log t1/2 [2]	Log 1/MIC (Staphylococcus aureus [3])	SMILES	MLC (Escherichia coli)	MLC (Enterococcus faecalis)	MLC (Pseudomonas aeruginosa)	MLC (Staphylococcus aureus [1])	Log TCID50 (Human alphaherpesvirus 1 [4])	Log TCID50 (Human alphaherpesvirus 1 [5])	Log TCID50 (Human alphaherpesvirus 1 [6])	Log TCID50 (Human alphaherpesvirus 1 [7])
1000 µg/mL	< 0.25 µg/mL	1000 µg/mL	< 0.25 µg/mL	0.81	0.6	CCCCCCCCCCCCCCCCCCNC(=O)C[n+]1ccccc1	>2000 µg/mL	8 µg/mL	>2000 µg/mL	4 µg/mL	–	–	–	–
125 µg/mL	32 µg/mL	> 2000 µg/mL	8 µg/mL	–	–	CCCCCCCCCCCC(=O)OCC[n+]1ccccc1.CCCCCCCCCCCCCCCC(=O)OCC[n+]1ccccc1.CCCCCCCCCCCCCCCCCC(=O)OCC[n+]1ccccc1.[Br-].[Br-].[Br-]	250 µg/mL	32 µg/mL	>2000 µg/mL	16 µg/mL	–	–	–	–
125 µg/mL	64 µg/mL	1000 µg/mL	32 µg/mL	–	–	CCCCCCCCCCCC(=O)OCC[N+](CC)(CC)CC.CCCCCCCCCCCC(=O)OCC[n+]1ccccc1.[Br-].[Br-]	250 µg/mL	64 µg/mL	1000 µg/mL	125 µg/mL	–	–	–	–
125 µg/mL	8 µg/mL	500 µg/mL	8 µg/mL	–	–	CCCCCCCCCCCCCCCCCCNC(=O)C[n+]1ccccc1.CCCCCCCCCCCCNC(=O)C[n+]1ccccc1.[Cl-].[Cl-]	125 µg/mL	16 µg/mL	500 µg/mL	32 µg/mL	–	–	–	–
> 12800 µg/mL	> 12800 µg/mL	> 12800 µg/mL	> 12800 µg/mL	-1.1	-4.1	CCCCCCCCCCCCCCCCCCOC(=O)C[n+]1ccccc1	>12800 µg/mL	>12800 µg/mL	>12800 µg/mL	>12800 µg/mL	–	–	–	–
> 1000 µg/mL	250 µg/mL	> 1000 µg/mL	250 µg/mL	–	0.42	CCCCCCCCCCCCCCCCOC(=O)CC[n+]1ccccc1	>1000 µg/mL	500 µg/mL	>1000 µg/mL	250 µg/mL	–	–	–	–
125 µg/mL	32 µg/mL	500 µg/mL	16 µg/mL	–	–	CCCCCCCCCCCC(=O)OCC[N+](CC)(CC)CC.CCCCCCCCCCCC(=O)OCC[N+](CCCC)(CCCC)CCCC.CCCCCCCCCCCC(=O)OCC[n+]1ccccc1.CCCCCCCCCCCCNC(=O)C[n+]1ccccc1.[Br-].[Br-].[Br-].[Br-]	250 µg/mL	32 µg/mL	1000 µg/mL	250 µg/mL	–	–	–	–
6400 µg/mL	> 12800 µg/mL	6400 µg/mL	12800 µg/mL	-0.9	-4.1	CCCCCCCCCCCCCCCCOC(=O)C[n+]1ccccc1	12800 µg/mL	>12800 µg/mL	6400 µg/mL	12800 µg/mL	–	–	–	–
250 µg/mL	1 µg/mL	500 µg/mL	< 0.25 µg/mL	2.36	0.6	CCCCCCCCCCCCCCCC(=O)OCCC[n+]1ccccc1	250 µg/mL	4 µg/mL	500 µg/mL	1 µg/mL	–	–	–	–

More lines, now with the values behind:

SMILES	MIC (Escherichia coli)	MIC (Enterococcus faecalis)	MIC (Pseudomonas aeruginosa)	MIC (Staphylococcus aureus [1])	Log t1/2 [2]	Log 1/MIC (Staphylococcus aureus [3])	MLC (Escherichia coli)	MLC (Enterococcus faecalis)	MLC (Pseudomonas aeruginosa)	MLC (Staphylococcus aureus [1])	Log TCID50 (Human alphaherpesvirus 1 [4])	Log TCID50 (Human alphaherpesvirus 1 [5])	Log TCID50 (Human alphaherpesvirus 1 [6])	Log TCID50 (Human alphaherpesvirus 1 [7])
O=C(O)CC[n+]1ccccc1	> 1000 µg/mL	> 1000 µg/mL	> 1000 µg/mL	> 1000 µg/mL	–	–	>1000 µg/mL	>1000 µg/mL	>1000 µg/mL	>1000 µg/mL	–	–	–	–
CCCCCCCCCCCC(=O)OCC[N+](CC)(CC)CC.[Br-]	16 µg/mL	32 µg/mL	250 µg/mL	16 µg/mL	0.52	-1.2	125 µg/mL	32 µg/mL	250 µg/mL	16 µg/mL	–	–	–	–
CCCCCCCCCCCC(=O)OCCC[n+]1ccccc1	125 µg/mL	4 µg/mL	250 µg/mL	4 µg/mL	1.81	-0.6	125 µg/mL	16 µg/mL	250 µg/mL	4 µg/mL	–	–	–	–
CCCCCCCC(=O)OCC[n+]1ccccc1.[Br-]	1000 µg/mL	> 2000 µg/mL	> 2000 µg/mL	500 µg/mL	0.62	-2.69	1000 µg/mL	>2000 µg/mL	>2000 µg/mL	500 µg/mL	–	–	–	–
CCOC(=O)C(C)[n+]1ccccc1 (stereo not given)	> 12800 µg/mL	> 12800 µg/mL	> 12800 µg/mL	> 12800 µg/mL	–	–	>12800 µg/mL	>12800 µg/mL	>12800 µg/mL	>12800 µg/mL	–	–	–	–
CCCCCCOC(=O)C[n+]1ccccc1	> 12800 µg/mL	> 12800 µg/mL	> 12800 µg/mL	> 12800 µg/mL	0.15	-4.1	>12800 µg/mL	>12800 µg/mL	>12800 µg/mL	>12800 µg/mL	–	–	–	–
CCCCCCCCCCCCCCCC(=O)OCC[N+](CCCC)(CCCC)CCCC	125 µg/mL	4 µg/mL	250 µg/mL	2 µg/mL	0.12	-0.3	250 µg/mL	8 µg/mL	1000 µg/mL	2 µg/mL	–	–	–	–
CCCCCCCCCCCCCCCC(=O)OCC[N+](CC)(CC)CC.[Br-]	64 µg/mL	8 µg/mL	250 µg/mL	2 µg/mL	–	–	64 µg/mL	16 µg/mL	250 µg/mL	4 µg/mL	0.8	7	6.33	5.73
C[N+](C)(C)CCO [CHOLINE]	> 2000 µg/mL	> 2000 µg/mL	> 2000 µg/mL	> 2000 µg/mL	–	–	>2000 µg/mL	>2000 µg/mL	>2000 µg/mL	>2000 µg/mL	–	–	–	–
O=C(O)C[n+]1ccccc1	12800 µg/mL	12800 µg/mL	12800 µg/mL	6400 µg/mL	–	–	12800 µg/mL	12800 µg/mL	12800 µg/mL	12800 µg/mL	–	–	–	–
CCCCCCCCCCCC(=O)OCC[N+](CC)(CC)CC.CCCCCCCCCCCCCCCC(=O)OCC[N+](CC)(CC)CC.[Br-].[Br-]	500 µg/mL	32 µg/mL	> 2000 µg/mL	8 µg/mL	–	–	500 µg/mL	125 µg/mL	>2000 µg/mL	16 µg/mL	–	–	–	–
CC[N+](CC)(CC)CCO.[Br-]	> 1000 µg/mL	> 1000 µg/mL	> 1000 µg/mL	> 1000 µg/mL	–	–	>1000 µg/mL	>1000 µg/mL	>1000 µg/mL	>1000 µg/mL	–	–	–	–
CCCCCCCCCCCC(=O)OCC[N+](C)(C)C	64 µg/mL	16 µg/mL	250 µg/mL	16 µg/mL	–	–	64 µg/mL	64 µg/mL	250 µg/mL	16 µg/mL	–	–	–	–
CC(=O)OC[n+]1ccccc1.[Cl-]	3200 µg/mL	320 µg/mL	3200 µg/mL	3200 µg/mL	–	–	3200 µg/mL	3200 µg/mL	3200 µg/mL	3200 µg/mL	–	–	–	–
CCOC(=O)C[n+]1ccccc1	> 12800 µg/mL	> 12800 µg/mL	> 12800 µg/mL	> 12800 µg/mL	–	–	>12800 µg/mL	>12800 µg/mL	>12800 µg/mL	>12800 µg/mL	–	–	–	–
CCCCCCCC/C=C/CCCCCCCC(=O)OCC[n+]1ccccc1.[Br-]	62 µg/mL	4 µg/mL	250 µg/mL	8 µg/mL	1.17	-0.9	125 µg/mL	62 µg/mL	250 µg/mL	16 µg/mL	–	–	–	–
OCCC[n+]1ccccc1	> 2000 µg/mL	> 2000 µg/mL	> 2000 µg/mL	> 2000 µg/mL	–	–	>2000 µg/mL	>2000 µg/mL	>2000 µg/mL	>2000 µg/mL	–	–	–	–
CCCCCCCCCCCC(=O)OCC[N+](CCCC)(CCCC)CCCC.CCCCCCCCCCCCCCCC(=O)OCC[N+](CCCC)(CCCC)CCCC.[Br-].[Br-]	250 µg/mL	16 µg/mL	–	4 µg/mL	–	–	500 µg/mL	16 µg/mL	>2000 µg/mL	32 µg/mL	–	–	–	–
